≈ marks a conversion by molar mass, not a printed value. Peptide text beside a SMILES is read from it. * marks the point of attachment. Thiocarbamoyl(N-4-ClPh) = S=C(Nc1ccc(Cl)cc1)*; X1 = Fc1ccc2c(C3CCN(*)CC3)noc2c1; OcHex = C1CCC(O*)CC1
Tests used:
Format in all cases: functional
Aspergillus niger [1] = assay: Antifungal activity against Aspergillus niger at 30 ug/ml after 72 hrs by agar well diffusion method; details: read-out: DIZ
Procedure, shortened: (§1)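 Fungal well diffusion. Inocula were subcultured in nutrient broth for one day, then spread on solidified medium. Compounds were made as a 1 mg/mL DMSO stock and diluted to 30 µg/mL final. Each 6 mm well got 0.1 mL. Controls were bavistin (reference) and DMSO (negative). Plates stood for 3 days at room temperature. Inhibition zone was measured in mm as the mean of three determinations.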

Klebsiella pneumoniae = assay: Antibacterial activity against Klebsiella pneumoniae at 30 ug/ml after 24 hrs by agar well diffusion method; details: read-out: DIZ
Procedure, shortened: (§2)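 Agar well diffusion. Inocula were grown in nutrient broth at 37 °C for 24 h, then subcultured in nutrient broth at room temperature. Compounds were made as a 1 mg/mL DMSO stock and diluted to 30 µg/mL final. Nutrient agar plates were spread-inoculated and 6 mm wells each got 0.1 mL. Controls were amoxicillin (reference) and DMSO (negative). Incubation was 24 h at 37 °C. Inhibition zone was measured in mm as the mean of three determinations.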

Fusarium oxysporum [2] = assay: Antifungal activity against Fusarium oxysporum after 72 hrs by microdilution method
Escherichia coli = assay: Antibacterial activity against Escherichia coli at 30 ug/ml after 24 hrs by agar well diffusion method; details: read-out: DIZ; procedure, shortened: as §2
Fusarium oxysporum [3] = assay: Ratio of bavistin MIC to compound MIC for Fusarium oxysporum after 72 hrs by microdilution method
Staphylococcus aureus = assay: Antibacterial activity against coagulase-positive Staphylococcus aureus at 30 ug/ml after 24 hrs by agar well diffusion method; details: read-out: DIZ; procedure, shortened: as §2
Aspergillus niger [4] = assay: Antifungal activity against Aspergillus niger after 72 hrs by microdilution method
Xanthomonas oryzae = assay: Antibacterial activity against Xanthomonas oryzae at 30 ug/ml after 24 hrs by agar well diffusion method; details: read-out: DIZ
Aspergillus flavus [5] = assay: Antifungal activity against Aspergillus flavus after 72 hrs by microdilution method
Aspergillus flavus [6] = assay: Antifungal activity against Aspergillus flavus at 30 ug/ml after 72 hrs by agar well diffusion method; details: read-out: DIZ; procedure, shortened: as §1
Fusarium oxysporum [7] = assay: Antifungal activity against Fusarium oxysporum at 30 ug/ml after 72 hrs by agar well diffusion method; details: read-out: DIZ; procedure, shortened: as §1
Aspergillus flavus [8] = assay: Ratio of bavistin MIC to compound MIC for Aspergillus flavus after 72 hrs by microdilution method
Aspergillus niger [9] = assay: Ratio of bavistin MIC to compound MIC for Aspergillus niger after 72 hrs by microdilution method

`CC(C)[C@H](NC(=O)CNC(=O)[C@@H]1CCCN1C(=O)[C@H](Cc1ccccc1)NC(=O)CNC(=O)[C@H](CCC(=O)OC1CCCCC1)NC(=O)CNC(=S)Nc1ccc(Cl)cc1)C(=O)NCC(=O)N[C@H](C(=O)N1CCC[C@H]1C(=O)NCC(=O)N[C@H](C(=O)NCC(=O)N[C@H](C(=O)N1CCC[C@H]1C(=O)NCC(=O)N[C@H](C(=O)NCC(=O)N[C@H](C(=O)N1CCC[C@H]1C(=O)NCC(=O)N[C@@H](Cc1ccccc1)C(=O)NCC(=O)N[C@@H](Cc1ccccc1)C(=O)N1CCC[C@H]1C(=O)NCC(=O)N[C@@H](Cc1ccccc1)C(=O)NCC(=O)N[C@@H](Cc1ccccc1)C(=O)N1CCC[C@H]1C(=O)N1CCC(c2noc3cc(F)ccc23)CC1)C(C)C)C(C)C)C(C)C)C(C)C)C(C)C` ({Thiocarbamoyl(N-4-ClPh)}-GE(OcHex)GFPGVGVPGVGVPGVGVPGFGFPGFGFP-X1) gave a zone of inhibition at 30 µg/mL (Aspergillus niger [1]) of 45 mm, a zone of inhibition at 30 µg/mL (Klebsiella pneumoniae) of 19 mm and an MIC (Fusarium oxysporum [2]) of 2.5 µg/mL (≈ 0.781 µM). It also gave a zone of inhibition at 30 µg/mL (Escherichia coli) of 21 mm, a Ratio (Fusarium oxysporum [3]) of 10 and a zone of inhibition at 30 µg/mL (Staphylococcus aureus) of 17 mm. It also gave an MIC (Aspergillus niger [4]) of 1.75 µg/mL (≈ 0.547 µM), a zone of inhibition at 30 µg/mL (Xanthomonas oryzae) of 17 mm and an MIC (Aspergillus flavus [5]) of 1.75 µg/mL (≈ 0.547 µM). It also gave a zone of inhibition at 30 µg/mL (Aspergillus flavus [6]) of 40 mm, a zone of inhibition at 30 µg/mL (Fusarium oxysporum [7]) of 41 mm and a Ratio (Aspergillus flavus [8]) of 10. The Ratio (Aspergillus niger [9]) was 10.
